# In ChEMBL document CHEMBL1154891, “Cytotoxic acylphloroglucinol derivatives from the twigs of Garcinia cowa” (J Nat Prod, 2010):
# Activity calls are given as the source filed them. The rule behind the calls is not given here.
# How the values were obtained:
# HT-29 [1] = experiment: Cytotoxicity against human HT-29 cells at 5 uM after 24 hrs by MTT assay; format: functional
# HCT-116 = experiment: Cytotoxicity against human HCT116 cells at 5 uM after 24 hrs by MTT assay; format: functional, cell-based
# [2] = Cytotoxicity against human CCD-18Co cells at 5 uM after 24 hrs by MTT assay; format: cell-based
# Method in brief: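 CCD-18Co colon fibroblasts grown in MEM with 10% FBS and HEPES at 37 °C, 5% CO2, seeded overnight at 7 × 10^3 cells/well. MTT added for 3 h at 37 °C, formazan dissolved in DMSO, A570 read with 620 nm background subtraction. Untreated = 100%. Triplicate, ≥3 independent experiments, mean + SEM.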
# [3] = Cytotoxicity against human CCD-18Co cells at 5 uM after 24 hrs by MTT assay
# HT-29 [4] = experiment: Cytotoxicity against human HT-29 cells after 24 hrs by MTT assay; format: functional, cell-based; details: HT-29, 24 h
# Method in brief: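 MTT read-out: 3 h at 37 °C, DMSO solubilization, A570 with 620 nm background. Viability relative to untreated control; IC50 derived. Cisplatin in saline run in parallel as positive control. Mean + SEM.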
SMILES,Activity (HT-29 [1]),Activity (HCT-116),Activity [2],Activity [3],IC50 (HT-29 [4]) [µM]
CC(C)=CCC/C(C)=C/C[C@@H]1C[C@]2(CC=C(C)C)C(=O)[C@@](CC=C(C)C)(C(=O)C(C(=O)c3ccc(O)c(O)c3)=C2O)[C@@]1(C)CCC=C(C)C [OBLONGIFOLIN C],Active,Active,Non-toxic,Non-toxic,
C=C(C)[C@@H]1C[C@]23C[C@@H](CC=C(C)C)C(C)(C)[C@](CC=C(C)C)(C(=O)C(C(=O)c4ccc(O)c(O)c4)=C2O[C@H]1C=C(C)C)C3=O [GARCICOWIN D],57.7%,,Non-toxic,Non-toxic,
CC(C)=CCC/C(C)=C/C[C@@H]1C[C@@]2(C/C=C(\C)CCC=C(C)C)C(=O)[C@](CC=C(C)C)(C(=O)C(C(=O)c3ccc(O)c(O)c3)=C2O)C1(C)C [GUTTIFERONE B],Active,Active,Non-toxic,Non-toxic,
CC(C)=CCC/C(C)=C/C[C@@H]1C[C@]2(CC=C(C)C)C(=O)[C@@](CC=C(C)C)(C(=O)C(C(=O)c3cccc(O)c3)=C2O)[C@@]1(C)CCC=C(C)C [GARCICOWIN B],,,Non-toxic,Non-toxic,
CC(C)=CCC/C(C)=C/C[C@H]1C[C@]2(C/C=C(\C)CCC=C(C)C)C(=O)[C@@](CC=C(C)C)(C(=O)C(C(=O)c3ccc(O)c(O)c3)=C2O)C1(C)C [OBLONGIFOLIN D],inactive,inactive,Non-toxic,Non-toxic,
CC(C)=CC[C@H]1C[C@@]23C[C@@H](CC=C(C)C)C(C)(C)[C@@](CC=C(C)C)(C(=O)C(C(=O)c4ccc(O)c(O)c4)=C2OC1(C)C)C3=O [CAMBOGIN],Active,Active,Non-toxic,Non-toxic,
CC(C)=CCC/C(C)=C/C[C@@H]1C[C@]2(CC=C(C)C)C(=O)[C@@](CC=C(C)C)(C(=O)C(C(=O)c3ccc(O)c(O)c3)=C2O)C1(C)C [OBLONGIFOLIN B],Active,Active,Non-toxic,Non-toxic,
C=C(C)[C@@H]1C[C@]23C[C@H](CC=C(C)C)C(C)(C)[C@](CC=C(C)C)(C(=O)C(C(=O)c4ccc(O)c(O)c4)=C2O[C@H]1C=C(C)C)C3=O [GARCINIALIPTONE B],73.8%,,Non-toxic,Non-toxic,
CC(C)=CC[C@@H]1C[C@@]23C[C@@H](CC=C(C)C)C(C)(C)[C@](CC=C(C)C)(C(=O)C(C(=O)c4ccc(O)c(O)c4)=C2OC1(C)C)C3=O,Active,Active,Non-toxic,Non-toxic,5.1
CC(C)=CCC/C(C)=C/C[C@H]1CC(C)(C)OC2=CC(=O)[C@]3(CC=C(C)C)C(=O)[C@@]21CC[C@]3(C)CCC=C(C)C [GARCICOWIN A],,,Non-toxic,Non-toxic,
